Test results as given in PubChem BioAssay AID624467 (The Scripps Research Institute Molecular Screening Center, 2012).
Out of some 360,000 compounds screened, about 3,600 (1%) were called active. The sample holds actives, similar compounds and a random draw of the others, so the mix is not that of the screen.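 The calls were made as follows: active = activation above the mean activation of all test compounds in the run plus 3 SD (cut at about 38% in these data); inactive = the rest.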

Molecular target: Trace amine-associated receptor 1 (Homo sapiens) (UniProt Q96RJ0)
Test: activators of TAAR1 calcium mobilization – Fluo-8 calcium fluorescence, CHO RD-HGA16 cells, primary screen (AID 624467)
Conditions: CHO RD-HGA16 TAAR1, Fluo-8 calcium fluorescence; at 3 µM; hits give high values; vehicle wells 0%, saturating PEA agonist 100%
How it was run: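 Test system: RD-HGA16 (CHO) cells co-expressing Gα16 and hTAAR1 | Doses: Single dose, 3 µM | Schedule: 17-24 h seeding, 75 min 37 °C dye, 30 min RT | Evaluation: % activation from peak over basal fluorescence ratio, DMSO-to-PEA scaled | Technique: Kinetic Fluo-8 calcium fluorescence | Benchmarks: Low control DMSO, high control PEA (EC100)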

Trace amine-associated receptor 1 (Homo sapiens), sequence (Q96RJ0 whole entry, looked up): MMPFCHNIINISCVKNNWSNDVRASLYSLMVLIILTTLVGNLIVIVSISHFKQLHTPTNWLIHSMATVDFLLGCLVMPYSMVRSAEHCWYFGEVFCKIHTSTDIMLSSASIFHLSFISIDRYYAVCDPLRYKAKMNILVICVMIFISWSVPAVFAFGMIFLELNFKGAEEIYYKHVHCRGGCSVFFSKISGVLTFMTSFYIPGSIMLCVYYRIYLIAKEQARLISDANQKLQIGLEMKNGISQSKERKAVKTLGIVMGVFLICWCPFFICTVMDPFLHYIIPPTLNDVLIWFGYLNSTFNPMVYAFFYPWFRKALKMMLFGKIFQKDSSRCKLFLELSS

activation, inactive:
Cc1ccc(S(=O)(=O)n2nc(OC(=O)C(C)(C)C)cc2N)cc1 2.73%, CN(CCO)C(=O)c1nc[nH]c1C(=O)N(C)Cc1ccccc1 0.95%, Cc1ccc2nc(CN(C)C(=O)[C@@H](Cc3ccccc3)NC(=O)[C@H]3O[C@@H](n4ccc(=O)[nH]c4=O)[C@H](O)[C@@H]3O)[nH]c2c1 1.15%, COc1ccc(SSc2ccc(OC)cc2C(=O)O)c(C(=O)O)c1 3.23%, CCN1C(=O)N[C@@H]2C[C@H](C(=O)N3CCCC3)[C@H](C)[C@H](c3ccccc3)C[C@@H]21 0.86%, CCOc1ccc(-n2c(SCC(=O)NC3CCS(=O)(=O)C3)nnc2-c2cccnc2)cc1 (stereo not given) -0.1%, Cc1noc(C)c1COC(=O)Cn1c(C)nc2ccccc21 1.89%, COc1ccc(CCN(C)C(=O)C23CC4CC(CC(Cl)(C4)C2)C3)cc1OC -1.21%, Cc1ccccc1N/C(SCc1ccc(Cl)cc1)=C(/C#N)C(N)=O 6.27%, O=C(NCCc1ccc(F)cc1)c1n[nH]c2ccccc12 1.79%, NC(=O)Nc1ccccc1C(=O)NCCc1ccccc1 10.1%, COC(=O)C1=C(C)N(Cc2ccc(F)cc2)C(=S)NC1c1cccc(Cl)c1 (stereo not given) -0.89%, O=C(NC1CCCC1)C(c1ccc(Cl)cc1)N(C(=O)c1csnn1)C1CC1 (stereo not given) 2.16%, Cc1ccccc1S(=O)(=O)Cc1ccc(C(=O)NCCN2CCCCC2C)o1 (stereo not given) 8.73%, CCCNC(=O)CCc1c(C)nc2c(c(C)nn2-c2ccccc2)c1C 1.73%, CC(=O)NC1C(Oc2ccc(C)cc2)OC2COC(c3ccco3)OC2C1O (stereo not given) 1.22%, O=C(NCCCN1CCOCC1)c1cn(-c2ccccc2)nc1-c1ccc(F)cc1 3.53%, CCS(=O)(=O)N1CCN(C(=O)c2cccs2)CC1 3.03%, COC(=O)C1=C(C(=O)OC)C2C=C(C(C)C)C1C(=O)C2(C)O (stereo not given) 1.68%, Cn1ccsc1=NC(=O)c1cc(S(=O)(=O)N2CCOCC2)ccc1Cl 4.63%, CCOc1ccc(OCCSc2nc3ccccc3n2CC(=O)O)cc1 3.64%, C[C@@H]1CN([C@H](C)CO)C(=O)CCCn2cc(nn2)CO[C@H]1CN(C)C(=O)Nc1ccc(N2CCCCC2)cc1 0.76%, CC(Oc1ccc(Cl)cc1)C(=O)Nc1ncccn1 (stereo not given) -0.09%, Nc1ncnc2c1ncn2C1OC(CO)CC1O (stereo not given) 1.93%, NCCCNC(=S)NCCCN(Cc1ccc(Cl)cc1)c1ccc(Br)cn1 24.3%, COc1ccc(CC(=O)Nc2sc(Cc3ccccc3)c(C)c2C(N)=O)cc1 3.38%, CCOc1ccc(C(=O)Nc2nccs2)cc1[N+](=O)[O-] 5.29%, Nc1[nH]c(C(=O)c2ccc(Br)cc2)c(-c2ccc3c(c2)OCO3)c1C(=O)NCCc1c[nH]c2ccccc12 6.41%, COc1ccc(CNCCCn2cnc3c(OCc4ccccc4)ncnc32)cc1 2.67%, CN(C)S(=O)(=O)N1CCC(Oc2cccc(C(=O)NCCCC3CCCC3)c2)CC1 11.3%, COc1cccc(CNC(=O)[C@H]2CCCN2C(=O)[C@H]2CCCN2C(=O)c2ccc(F)cc2)c1 -0.3%, Cc1ccc(NC(=O)CN(C)C(=O)c2ccc(Cl)c(S(=O)(=O)NCc3ccco3)c2)cc1 1.71%, C=CCOc1ccc(C(=O)Nc2ccccc2C(=O)N2CCCC2)cc1 -0.26%, CCOC(=O)c1cc(-c2ccc(Cl)s2)nc2c1c(C)nn2C 12.8%, CSc1ccc(CCNC(=O)CS(=O)(=O)Cc2nc(-c3ccccc3F)oc2C)cc1 2.41%, C[C@H](O)[C@@H]1C(=O)N2CCc3c([nH]c4c(-c5ccc6c(c5)OCO6)cccc34)[C@@H]2C[C@@H]1N(C)C(=O)c1ccco1 14.6%, COC(=O)C1=C(C)NC(=S)NC1c1ccc(OC)cc1 (stereo not given) 1.73%, CC(=O)c1ccc(Nc2nc(C(N)c3ccccc3)cs2)cc1 (stereo not given) 4.52%, Cc1c(C(=O)NCc2ccccc2)cnn1-c1ccccc1 2.79%, Cc1ccc(NC(=O)c2cnc(SCC(=O)NCC3CCCO3)n(C)c2=O)cc1 (stereo not given) 1.71%, Cc1nn2c3cc(N4CCOCC4)ccc3nc2c2ccccc12 2.7%, Cc1ccc(N2C(=O)C(NC(=O)c3c(F)cccc3F)(C(F)(F)F)C3=C2CC(C)(C)CC3=O)cc1 (stereo not given) 0.87%, NC(CSC(c1ccccc1)(c1ccccc1)c1ccc(-c2ccccc2)cc1)C(=O)O (stereo not given) 3.19%, O=C(Nc1ccc2ccccc2c1)/C(=C\c1ccc2c(c1)OCO2)NC(=O)c1ccco1 -0.26%, NC1=NC(c2ccc([N+](=O)[O-])cc2)N(c2ccc(F)cc2)C(N)=N1 (stereo not given) 2.32%, O=[N+]([O-])c1ccc2[nH]c3c(c2c1)CCCC3O (stereo not given) 2.87%, CCN(CC)C(=O)CCC(=O)Nc1ccc(C(=O)OC)cc1 4.26%, Cc1ccc2c(c1)N(S(=O)(=O)c1cc(-c3cc(C)no3)ccc1C)CCO2 0.2%, CCCCOCC1CN(CCCC)S(=O)(=O)c2c(Oc3ccc(F)cc3)cccc2O1 (stereo not given) 1.51%, O=C(NCCCc1ccccc1)C(=O)NCC1OCCN1S(=O)(=O)c1ccccc1 (stereo not given) 8.57%, CC(C)(C)Oc1ncc(Br)c(OC(C)(C)C)n1 1.63%, CCCc1nnc(SCC(=O)N2C(C)CCCC2C)n1CC (stereo not given) 7.54%, COc1cc(OC)c(N2CC(C(=O)Nc3cc(Cl)ccc3N3CCOCC3)CC2=O)cc1Cl (stereo not given) 9.38%, Cc1ccc(C)c(CN2CCC(CNC(=O)C3CCCN(c4ncnc5c4nc4n5CCCCC4)C3)CC2)c1 (stereo not given) -0.04%, COc1ccc(NS(=O)(=O)c2cc3c(cc2C)N(C(C)=O)CCO3)cc1 1.33%, COc1ccc(NC(=O)COC(=O)Cn2c(C)nc3ccccc32)cc1OC 8.05%, Nc1c(C(=O)Nc2ccc3c(c2)OCCO3)nnn1Cc1ccccc1 0.57%, CC1CCN(C(=O)c2cccc(S(=O)(=O)N3CCCc4ccccc43)c2)CC1 2.06%, C=C1CCC(N(O)c2cc(C)on2)C(=C)CCC2C1CC2(C)C (stereo not given) 2.74%, COc1ccc(CCNC(=O)C(=O)NCC2OCCN2S(=O)(=O)c2cccs2)cc1OC (stereo not given) 1.17%, Cc1ccc2nc(C)c3c(c2c1)N(c1ccccc1)CC3 1.22%, COc1ccccc1N1CCN(C(=O)c2cn(-c3ccccc3)nc2-c2cccnc2)CC1 19.1%, COc1cccc(-c2cc(CNC(=O)[C@@H](Cc3ccccc3)NC(=O)[C@H]3O[C@@H](n4cnc(C(N)=O)n4)[C@H](O)[C@@H]3O)no2)c1 2.47%, [2H]C(CCOS(N)(=O)=O)c1ccccc1 (stereo not given) -0.46%, Fc1ccc(-n2c(Cc3ccccc3)nnc2SCc2nc(-c3ccc(Cl)cc3)no2)cc1 2.7%, COc1ccccc1C(=O)N1O[C@]23C=C[C@]14C[C@@H](O)CC[C@]4(C)C2CC[C@]1(C)[C@@H]([C@H](C)/C=C/[C@H](C)C(C)C)CC[C@H]13 (stereo not given in full) -1.12%, O=S(=O)(Cc1ccc(Cl)cc1Cl)c1ccc(Cl)cc1 6.28%, COc1ccc(CCNC(=O)COC(=O)Cc2ccccc2F)cc1 2.06%

activation, active:
CC(=O)Oc1ccc(Cn2c(C)c(C(=O)NCc3ccc(C#N)cc3)sc2=O)cc1 140%, S=C(NCCCc1cnc[nH]1)NCCCN(Cc1ccc(Cl)c(Cl)c1)c1ccc(Br)cn1 44.3%, CCCCC(=O)NNC(=S)NC(=O)C(c1ccccc1)c1ccccc1 137%, CCOC(=O)Cc1csc(NC(=O)Nc2ccccc2)n1 51.5%, NC(=O)C1=C[C@H](c2csc3ccccc23)C[C@H](OCc2ccc(CO)cc2)O1 60.3%, COc1ccc(C(=O)NC(=S)NNC(=O)c2c(-c3ccccc3)noc2C)cc1 120%, CN(C)CCCN(C(=O)c1ccc(S(=O)(=O)N2CCCc3ccccc32)cc1)c1nc2ccc(F)cc2s1 58.5%, NC(c1csc(NC(=O)Nc2cccc(C(F)(F)F)c2)n1)C1CCCCC1 (stereo not given) 39%, COc1ccc(OC)c(NC(=S)N2CCc3ccccc3C2)c1 69.4%, COc1ccc(CC(N)c2csc(NC(=O)Cc3ccccc3)n2)cc1 (stereo not given) 56.1%, S=C(Nc1ccc(Br)cc1)NC1CCN(Cc2ccccc2)CC1 63%, COc1cccc(CNc2nc(NCc3cccs3)nc3ccsc23)c1 39%, CCCc1nc2c(c(=O)c3ccccc3n2C)c(=O)n1C1CCCCCC1 46.7%, CCCn1c(O)c(CN2CCCC(C)C2)c(C)c(C#N)c1=O (stereo not given) 96.4%, O=Cc1c(NCCc2cccc(F)c2)c2ccccc2[nH]c1=O 72.1%, NC(Cc1ccccc1)c1csc(Nc2cc(Oc3ccccc3)ncn2)n1 (stereo not given) 69.5%, C[C@H](NC(=O)c1ccccc1)C(=O)OCC(=O)c1c[nH]c2ccccc12 70%
